Experiment [1] in a line: Antitumor activity against mouse Ridgeway osteogenic sarcoma cells allografted in mouse at 1 to 2 mg/kg/day, ip. Type of experiment: functional. The conditions noted are these: route intraperitoneal. A digest of the protocol: (§1)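 Sulfate salts given ip on days 1-9 against ROS and GLS in mice; tumor growth scored as percent inhibition versus controls (+++ = 75-100%, ++ = 50-75%, ± = under 25%).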

A short description of experiment [2]: Antitumor activity against mouse Gardner lymphosarcoma cell allografted in mouse at 1.0 to 2.0 mg/kg/day, ip. In kind it is functional. The conditions noted are these: route intraperitoneal. An outline of the steps:
as §1

Another experiment concerns Mus musculus. The experiment can be described thus: Antitumor activity against Gardner lymphosarcoma cell in po dosed mouse. In kind it is functional, organism-based.
For experiment [3], the system named is P388. The experiment can be described thus: Antitumor activity against mouse P388 cells allografted in mouse assessed as survival at 2.7 mg/kg/day after 1 day. In kind it is functional, organism-based. A digest of the protocol: (§2)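 P388 ascites implanted ip in mice; sulfate salts dosed either daily or as a single dose on day 1, 10 animals per group. Survivors per total were recorded, median life span was calculated using all deaths and survivors, and percent increase of life span was reported.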

Experiment [4] has as its system P388. The experiment can be described thus: Antitumor activity against mouse P388 cells allografted in mouse assessed as survival at 4 mg/kg/day after 1 day. In kind it is functional, organism-based. A digest of the protocol: as §2
Experiment [5] concerns P388. The experiment is described as follows: Antitumor activity against mouse P388 cells allografted in mouse assessed as survival at 0.10 mg/kg/day administered from day 1 to day 9. In kind it is functional, organism-based. An outline of the steps:
as §2

The test system of experiment [6] is Leukemia cell. The experiment can be described thus: Antitumor activity against human leukemia cells allografted in human assessed as remission of nonlymphocytic leukemia at 3 to 4 mg/m'2, iv once weekly dosed through push technique. In kind it is functional, organism-based.
For another experiment, the system named is sarcoma. The experiment is described as follows: Antitumor activity against mouse Ridgeway osteogenic sarcoma cell allografted in po dosed mouse. Type of experiment: functional, organism-based.
The subject of experiment [7] is P388. The experiment can be described thus: Antitumor activity against mouse P388 cells allografted in mouse assessed as survival at 1.8 mg/kg/day after 1 day. Type of experiment: functional, organism-based. An outline of the steps:
as §2

Experiment [8] has as its system Leukemia cell. The experiment can be described thus: Antitumor activity against human leukemia cells allografted in human assessed as remission of acute lymphocytic leukemia at 3 to 4 mg/m'2, iv once weekly dosed through push technique. Type of experiment: functional, organism-based.

The results in this text go back to ChEMBL document CHEMBL3272325, “Structure-activity relationships of dimeric Catharanthus alkaloids. 1. Deacetylvinblastine amide (vindesine) sulfate” (J Med Chem, 1978).

Usually TGI stands for how far tumour growth fell short of that in controls. Low values mean a weaker effect on the tumour, high ones a stronger effect on the tumour.

Activity calls are given as the source filed them. The calls are words filed in the database; no cut-off is given here. Bounds are passed on as bounds.

Turning to `CC[C@]1(O)C[C@@H]2C[C@H](c3cc4c(cc3OC)N(C)[C@H]3[C@@](O)(C(N)=O)[C@H](O)[C@]5(CC)C=CCN6CC[C@]43[C@@H]65)c3[nH]c4ccccc4c3CCN(C2)C1.O=S(=O)(O)O`, the TGI in [1] and in [2] was below 25% throughout.

Turning to `CC[C@]1(O)C[C@@H]2CN(CCc3c([nH]c4ccccc34)[C@@](C(=O)OC)(c3cc4c(cc3OC)N(C)[C@H]3[C@@](O)(C(N)=O)[C@H](O)[C@]5(CC)C=CCN6CC[C@]43[C@@H]65)C2)C1`, the result in the experiment with Mus musculus, in the experiment with P388 [3], with P388 [4], in the experiment on P388 [5], with sarcoma and in the experiment with P388 [7] was inactive. Further, the result in the experiment on Leukemia cell [6] and in the experiment on Leukemia cell [8] was Active.
